Source: ChEMBL document CHEMBL1151705, “Novel azalides derived from 16-membered macrolides. Part II: Isolation of the linear 9-formylcarboxylic acid and its sequential macrocyclization with an amino alcohol or an azidoamine” (2008)
Converted amounts (≈) assume the structure as drawn.

How the values were obtained:
Format in all cases: functional
[1] = tested on: Streptococcus pneumoniae; assay: Antimicrobial activity against Streptococcus pneumoniae 8 expressing inducible ermB after 20 hrs by agar dilution method
Method in brief: (§1)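 Streptococci, H. influenzae and M. catarrhalis were precultured on blood agar plates. Suspensions of about 10⁶ CFU/ml were inoculated onto sensitivity disk agar supplemented with 5% horse blood and incubated at 37 °C for 20 h. MIC was read as the lowest drug concentration with no visible growth.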

[2] = tested on: Streptococcus pneumoniae; assay: Antimicrobial activity against Streptococcus pneumoniae 9 expressing mefA after 20 hrs by agar dilution method; settings: Streptococcus pneumoniae, 20 h; read-out: MIC; method in brief: as §1
[3] = tested on: Streptococcus pneumoniae; assay: Antimicrobial activity against Streptococcus pneumoniae 10 expressing mefA after 20 hrs by agar dilution method; settings: Streptococcus pneumoniae, 20 h; read-out: MIC; method in brief: as §1
[4] = tested on: Streptococcus pyogenes; assay: Antimicrobial activity against drug-susceptible Streptococcus pyogenes 1 after 20 hrs by agar dilution method; method in brief: as §1
[5] = tested on: Streptococcus pyogenes; assay: Antimicrobial activity against Streptococcus pyogenes 2 constitutively expressing ermB after 20 hrs by agar dilution method; method in brief: as §1
[6] = tested on: Streptococcus pyogenes; assay: Antimicrobial activity against Streptococcus pyogenes 3 expressing mefA after 20 hrs by agar dilution method; settings: Streptococcus pyogenes, 20 h; read-out: MIC; method in brief: as §1
[7] = tested on: Moraxella catarrhalis; assay: Antimicrobial activity against drug-susceptible Moraxella catarrhalis 1 after 20 hrs by agar dilution method; settings: Moraxella catarrhalis, 20 h; read-out: MIC; method in brief: as §1
[8] = tested on: Moraxella catarrhalis; assay: Antimicrobial activity against drug-susceptible Moraxella catarrhalis 2 after 20 hrs by agar dilution method; settings: Moraxella catarrhalis, 20 h; read-out: MIC; method in brief: as §1
[9] = tested on: Haemophilus influenzae; assay: Antimicrobial activity against drug-susceptible Haemophilus influenzae 1 after 20 hrs by agar dilution method; settings: Haemophilus influenzae, 20 h; read-out: MIC; method in brief: as §1
[10] = tested on: Haemophilus influenzae; assay: Antimicrobial activity against drug-susceptible Haemophilus influenzae 2 after 20 hrs by agar dilution method; settings: Haemophilus influenzae, 20 h; read-out: MIC; method in brief: as §1
[11] = tested on: Haemophilus influenzae; assay: Antimicrobial activity against drug-susceptible Haemophilus influenzae 3 after 20 hrs by agar dilution method; settings: Haemophilus influenzae, 20 h; read-out: MIC; method in brief: as §1
[12] = tested on: Haemophilus influenzae; assay: Antimicrobial activity against drug-susceptible Haemophilus influenzae 4 after 20 hrs by agar dilution method; settings: Haemophilus influenzae, 20 h; read-out: MIC; method in brief: as §1
[13] = tested on: Staphylococcus aureus; assay: Antimicrobial activity against drug-susceptible Staphylococcus aureus 209P JC-1 after 20 hrs by agar dilution method; settings: Staphylococcus aureus, 209P, 20 h; read-out: MIC
Method in brief: (§2)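 Agar dilution MIC. S. aureus seed culture was grown in sensitivity test broth. Cell suspension (about 10⁶ CFU/ml) was inoculated onto sensitivity disk agar with 5% horse blood and incubated at 37 °C for 20 h. MIC was the lowest drug concentration that prevented visible growth.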

[14] = tested on: Staphylococcus aureus; assay: Antimicrobial activity against drug-susceptible Staphylococcus aureus 2 after 20 hrs by agar dilution method; settings: Staphylococcus aureus, 20 h; read-out: MIC; method in brief: as §2
[15] = tested on: Staphylococcus aureus; assay: Antimicrobial activity against drug-susceptible Staphylococcus aureus 3 after 20 hrs by agar dilution method; settings: Staphylococcus aureus, 20 h; read-out: MIC; method in brief: as §2
[16] = tested on: Staphylococcus aureus; assay: Antimicrobial activity against Staphylococcus aureus 4 constitutively expressing ermA after 20 hrs by agar dilution method; method in brief: as §2
[17] = tested on: Staphylococcus aureus; assay: Antimicrobial activity against Staphylococcus aureus 5 expressing inducible ermB after 20 hrs by agar dilution method; settings: Staphylococcus aureus, 20 h; read-out: MIC; method in brief: as §2
[18] = tested on: Streptococcus pneumoniae; assay: Antimicrobial activity against drug-susceptible Streptococcus pneumoniae DP1 Type1 after 20 hrs by agar dilution method; settings: Streptococcus pneumoniae, 20 h; read-out: MIC; method in brief: as §1
[19] = tested on: Streptococcus pneumoniae; assay: Antimicrobial activity against drug-susceptible Streptococcus pneumoniae 2 after 20 hrs by agar dilution method; settings: Streptococcus pneumoniae, 20 h; read-out: MIC; method in brief: as §1
[20] = tested on: Streptococcus pneumoniae; assay: Antimicrobial activity against drug-susceptible Streptococcus pneumoniae 3 after 20 hrs by agar dilution method; settings: Streptococcus pneumoniae, 20 h; read-out: MIC; method in brief: as §1
[21] = tested on: Streptococcus pneumoniae; assay: Antimicrobial activity against Streptococcus pneumoniae 4 constitutively expressing ermB after 20 hrs by agar dilution method; settings: Streptococcus pneumoniae, 20 h; read-out: MIC; method in brief: as §1
[22] = tested on: Streptococcus pneumoniae; assay: Antimicrobial activity against Streptococcus pneumoniae 5 constitutively expressing ermB/mefA after 20 hrs by agar dilution method; settings: Streptococcus pneumoniae, 20 h; read-out: MIC; method in brief: as §1
[23] = tested on: Streptococcus pneumoniae; assay: Antimicrobial activity against Streptococcus pneumoniae 6 constitutively expressing ermB after 20 hrs by agar dilution method; settings: Streptococcus pneumoniae, 20 h; read-out: MIC; method in brief: as §1
[24] = tested on: Streptococcus pneumoniae; assay: Antimicrobial activity against Streptococcus pneumoniae 7 expressing inducible ermB after 20 hrs by agar dilution method; method in brief: as §1
[25] = tested on: Staphylococcus aureus; assay: Antimicrobial activity against Staphylococcus aureus 6 expressing inducible ermB after 20 hrs by agar dilution method; method in brief: as §2
[26] = Streptococcus pneumoniae, 20 h, read-out: MIC
[27] = Streptococcus pyogenes, 20 h, read-out: MIC

Compound | MIC [2] | MIC [3] | MIC [5] | MIC [6] | MIC [7] | MIC [8] | MIC [9] | MIC [11] | MIC [12] | MIC [13] | MIC [14] | MIC [15] | MIC [16] | MIC [17] | MIC [18] | MIC [19] | MIC [20] | MIC [21] | MIC [22] | MIC [23] | also measured
CCOC(=O)[C@H]1[C@H](C)O[C@@H](O[C@H]2[C@H](N(C)C)[C@@H](O)[C@H](O[C@H]3[C@@H](CC=O)C[C@@H](C)[C@@H](O)CN(C)CC(/C=C/Cc4cccc5cccnc45)CCOC(=O)C[C@@H](OC(=O)CC)[C@@H]3OC)O[C@@H]2C)C[C@]1(C)O (stereo partly drawn) | 0.03 µg/mL (≈ 0.0304 µM) | 0.03 µg/mL (≈ 0.0304 µM) | > 128 µg/mL | 0.25 µg/mL (≈ 0.253 µM) | 1 µg/mL (≈ 1.01 µM) | 2 µg/mL (≈ 2.03 µM) | 32 µg/mL (≈ 32.4 µM) | 8 µg/mL (≈ 8.11 µM) | 8 µg/mL (≈ 8.11 µM) | 0.25 µg/mL (≈ 0.253 µM) | 0.5 µg/mL (≈ 0.507 µM) | 0.25 µg/mL (≈ 0.253 µM) | > 128 µg/mL | 0.25 µg/mL (≈ 0.253 µM) | 0.015 µg/mL (≈ 0.0152 µM) | 0.015 µg/mL (≈ 0.0152 µM) | 0.015 µg/mL (≈ 0.0152 µM) | 128 µg/mL (≈ 130 µM) | 128 µg/mL (≈ 130 µM) | 128 µg/mL (≈ 130 µM) | MIC [1, 26]: 8 µg/mL (≈ 8.11 µM); MIC [4, 27]: 0.06 µg/mL (≈ 0.0608 µM); MIC [10]: 2 µg/mL (≈ 2.03 µM); MIC [24, 26]: 8 µg/mL (≈ 8.11 µM); MIC [25]: 0.5 µg/mL (≈ 0.507 µM)
CCOC(=O)[C@H]1[C@H](C)O[C@@H](O[C@H]2[C@H](N(C)C)[C@@H](O)[C@H](O[C@H]3[C@@H](CC=O)C[C@@H](C)[C@@H](O)CN(C)CC(/C=C\Cc4cnc5ccccc5c4)CCOC(=O)C[C@@H](OC(=O)CC)[C@@H]3OC)O[C@@H]2C)C[C@@]1(C)O (stereo partly drawn) | 0.13 µg/mL (≈ 0.132 µM) | 0.13 µg/mL (≈ 0.132 µM) | > 64 µg/mL | 0.5 µg/mL (≈ 0.507 µM) | 2 µg/mL (≈ 2.03 µM) | 2 µg/mL (≈ 2.03 µM) | > 64 µg/mL | 16 µg/mL (≈ 16.2 µM) | 16 µg/mL (≈ 16.2 µM) | 0.5 µg/mL (≈ 0.507 µM) | 1 µg/mL (≈ 1.01 µM) | 0.25 µg/mL (≈ 0.253 µM) | > 64 µg/mL | 0.25 µg/mL (≈ 0.253 µM) | 0.06 µg/mL (≈ 0.0608 µM) | 0.25 µg/mL (≈ 0.253 µM) | 0.13 µg/mL (≈ 0.132 µM) | > 64 µg/mL | > 64 µg/mL | > 64 µg/mL | MIC [1, 26]: 8 µg/mL (≈ 8.11 µM); MIC [4, 27]: 0.13 µg/mL (≈ 0.132 µM); MIC [10]: 8 µg/mL (≈ 8.11 µM); MIC [24, 26]: 8 µg/mL (≈ 8.11 µM); MIC [25]: 1 µg/mL (≈ 1.01 µM)
CCOC(=O)[C@H]1[C@H](C)O[C@@H](O[C@H]2[C@H](N(C)C)[C@@H](O)[C@H](O[C@H]3[C@@H](CC=O)C[C@@H](C)[C@@H](O)CN(C)CC(/C=C/Cc4ccc5ncccc5c4)CCOC(=O)C[C@@H](OC(=O)CC)[C@@H]3OC)O[C@@H]2C)C[C@@]1(C)O (stereo partly drawn) | 0.015 µg/mL (≈ 0.0152 µM) | 0.015 µg/mL (≈ 0.0152 µM) | > 128 µg/mL | 0.25 µg/mL (≈ 0.253 µM) | 1 µg/mL (≈ 1.01 µM) | 1 µg/mL (≈ 1.01 µM) | 32 µg/mL (≈ 32.4 µM) | 8 µg/mL (≈ 8.11 µM) | 8 µg/mL (≈ 8.11 µM) | 0.13 µg/mL (≈ 0.132 µM) | 0.25 µg/mL (≈ 0.253 µM) | 0.13 µg/mL (≈ 0.132 µM) | > 128 µg/mL | 0.13 µg/mL (≈ 0.132 µM) | 0.015 µg/mL (≈ 0.0152 µM) | 0.03 µg/mL (≈ 0.0304 µM) | 0.015 µg/mL (≈ 0.0152 µM) | > 128 µg/mL | > 128 µg/mL | 128 µg/mL (≈ 130 µM) | MIC [1, 26]: 2 µg/mL (≈ 2.03 µM); MIC [4, 27]: 0.03 µg/mL (≈ 0.0304 µM); MIC [10]: 2 µg/mL (≈ 2.03 µM); MIC [24, 26]: 2 µg/mL (≈ 2.03 µM); MIC [25]: 0.25 µg/mL (≈ 0.253 µM)
CCOC(=O)[C@H]1[C@H](C)O[C@@H](O[C@H]2[C@H](N(C)C)[C@@H](O)[C@H](O[C@H]3[C@@H](CC=O)C[C@@H](C)[C@@H](O)CN(C)CC(CCCc4ccnc5ccccc45)CCOC(=O)C[C@@H](OC(=O)CC)[C@@H]3OC)O[C@@H]2C)C[C@@]1(C)O (stereo in doubt; form 1) | 0.03 µg/mL (≈ 0.0304 µM) | 0.03 µg/mL (≈ 0.0304 µM) | > 128 µg/mL | 0.25 µg/mL (≈ 0.253 µM) | 1 µg/mL (≈ 1.01 µM) | 1 µg/mL (≈ 1.01 µM) | 32 µg/mL (≈ 32.4 µM) | 8 µg/mL (≈ 8.1 µM) | 8 µg/mL (≈ 8.1 µM) | 0.25 µg/mL (≈ 0.253 µM) | 0.5 µg/mL (≈ 0.506 µM) | 0.25 µg/mL (≈ 0.253 µM) | > 128 µg/mL | 0.25 µg/mL (≈ 0.253 µM) | 0.015 µg/mL (≈ 0.0152 µM) | 0.03 µg/mL (≈ 0.0304 µM) | 0.03 µg/mL (≈ 0.0304 µM) | > 128 µg/mL | > 128 µg/mL | > 128 µg/mL | MIC [1, 26]: 16 µg/mL (≈ 16.2 µM); MIC [4, 27]: 0.06 µg/mL (≈ 0.0607 µM); MIC [24, 26]: 16 µg/mL (≈ 16.2 µM); MIC [25]: 0.5 µg/mL (≈ 0.506 µM)
CCOC(=O)[C@H]1[C@H](C)O[C@@H](O[C@H]2[C@H](N(C)C)[C@@H](O)[C@H](O[C@H]3[C@@H](CC=O)C[C@@H](C)[C@@H](O)CN(C)CC(/C=C/Cc4ccnc5ccccc45)CCOC(=O)C[C@@H](OC(=O)CC)[C@@H]3OC)O[C@@H]2C)C[C@@]1(C)O (stereo in doubt; form 1) | 0.03 µg/mL (≈ 0.0304 µM) | 0.03 µg/mL (≈ 0.0304 µM) | > 128 µg/mL | 0.13 µg/mL (≈ 0.132 µM) | 1 µg/mL (≈ 1.01 µM) | 1 µg/mL (≈ 1.01 µM) | 16 µg/mL (≈ 16.2 µM) | 8 µg/mL (≈ 8.11 µM) | 8 µg/mL (≈ 8.11 µM) | 0.13 µg/mL (≈ 0.132 µM) | 0.5 µg/mL (≈ 0.507 µM) | 0.13 µg/mL (≈ 0.132 µM) | > 128 µg/mL | 0.13 µg/mL (≈ 0.132 µM) | 0.015 µg/mL (≈ 0.0152 µM) | 0.03 µg/mL (≈ 0.0304 µM) | 0.03 µg/mL (≈ 0.0304 µM) | > 128 µg/mL | > 128 µg/mL | > 128 µg/mL | MIC [1]: 8 µg/mL (≈ 8.11 µM); MIC [4]: 0.03 µg/mL (≈ 0.0304 µM); MIC [24]: 8 µg/mL (≈ 8.11 µM); MIC [25]: 0.25 µg/mL (≈ 0.253 µM)
